Reference: ChEMBL document CHEMBL1955770, “Inhibition of S/G2 phase CDK4 reduces mitotic fidelity” (J Biol Chem, 2006)
Calls of active or inactive are those of the source. The rule behind the calls is not given here.

Tests used:
HeLa [1] = test: Cell cycle arrest at G2 phase in human HeLa cells assessed as effect on CCNB1 accumulation at 2 uM treated at early S phase measured after 6-14 hr post thymidine-synchrony release by immunoblot method; type: functional, cell-based
Method in brief: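 HeLa cells synchronized by double thymidine block and released, treated with 2 μM inhibitor in early S phase, or left untreated. Harvested at set times after release, lysed in NETN with phosphatase and protease inhibitors, run on SDS-PAGE and immunoblotted for cyclin B1 and phosphotyrosine 15 CDK1/2, with cyclin D3 as loading control. Detection by HRP secondary and ECL.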

[2] = target: Cyclin-dependent kinase 1/cyclin B1 (Homo sapiens, UniProt P06493); test: Inhibition of human CDK1-GST-tagged cyclin B using his-tagged Rb as substrate after 30 mins by scintillation counting method; type: protein-complex assay
Chain of Cyclin-dependent kinase 1/cyclin B1 (P06493 whole entry): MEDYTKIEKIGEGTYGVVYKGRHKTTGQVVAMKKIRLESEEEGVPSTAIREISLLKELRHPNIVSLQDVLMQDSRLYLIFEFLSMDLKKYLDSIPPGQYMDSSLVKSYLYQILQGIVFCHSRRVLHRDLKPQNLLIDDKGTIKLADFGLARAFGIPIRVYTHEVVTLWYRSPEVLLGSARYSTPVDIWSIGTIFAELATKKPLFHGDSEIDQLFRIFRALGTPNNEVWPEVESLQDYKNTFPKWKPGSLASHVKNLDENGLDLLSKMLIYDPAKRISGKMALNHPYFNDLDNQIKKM
Chain of Cyclin-dependent kinase 1/cyclin B1 (P14635 whole entry, further chain): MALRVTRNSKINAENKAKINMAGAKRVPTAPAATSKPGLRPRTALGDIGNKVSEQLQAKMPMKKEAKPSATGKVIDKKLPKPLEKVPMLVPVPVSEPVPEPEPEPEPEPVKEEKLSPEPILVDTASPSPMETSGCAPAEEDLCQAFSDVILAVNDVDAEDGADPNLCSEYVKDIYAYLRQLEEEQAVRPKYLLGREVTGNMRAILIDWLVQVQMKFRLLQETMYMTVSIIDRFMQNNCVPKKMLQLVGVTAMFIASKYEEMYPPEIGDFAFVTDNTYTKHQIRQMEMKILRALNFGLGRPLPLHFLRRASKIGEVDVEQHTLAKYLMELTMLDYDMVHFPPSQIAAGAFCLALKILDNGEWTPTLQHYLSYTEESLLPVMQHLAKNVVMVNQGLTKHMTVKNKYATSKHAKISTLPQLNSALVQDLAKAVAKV

HeLa [3] = test: Cell cycle arrest in human HeLa cells transfected with cyclin D3 siRNA assessed as delay in progression into mitosis at 2 uM measured after 8 to 20 hr post hydroxyurea-synchrony release by time-lapse microscopy; type: functional, cell-based
Method in brief: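 HeLa cells transfected with 20 nM cyclin D3 siRNA number 1 or scrambled siRNA, then synchronized by overnight 2 mM hydroxyurea block and released. Treated with CDK4 inhibitor, siRNA, or both; entry into mitosis followed by time-lapse microscopy.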

[4] = target: Cyclin-dependent kinase 4 (Homo sapiens) (UniProt P11802); test: Inhibition of CDK4-mediated Rb phosphorylation at ser 795 in human HCT116 cells at IC50 after 4 hrs by immunoblot analysis; type: cell-based; details: HCT-116
Chain of Cyclin-dependent kinase 4 (Homo sapiens) (P11802 whole entry): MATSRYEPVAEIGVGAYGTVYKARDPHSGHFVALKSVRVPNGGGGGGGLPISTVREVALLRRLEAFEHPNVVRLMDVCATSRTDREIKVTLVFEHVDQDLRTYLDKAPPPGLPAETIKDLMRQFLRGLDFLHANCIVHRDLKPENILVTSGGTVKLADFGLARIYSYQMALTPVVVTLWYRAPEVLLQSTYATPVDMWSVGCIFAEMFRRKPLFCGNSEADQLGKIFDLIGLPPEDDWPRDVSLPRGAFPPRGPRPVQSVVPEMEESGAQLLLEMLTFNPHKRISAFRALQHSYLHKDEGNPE
Method in brief: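 Asynchronous HCT-116 cells (DMEM, 3 mM HEPES, 10% serum, 37 °C, 5% CO₂) were given increasing inhibitor doses for 4 or 24 h. Lysis in NETN with phosphatase and protease inhibitors, then SDS-PAGE, nitrocellulose transfer and immunoblot for phospho-Rb (Ser-795) with HRP secondary and chemiluminescence.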

HeLa [5] = test: Cell cycle arrest in human HeLa cells assessed as accumulation at G1 phase at 2 uM treated 2 hr and measured 10 hr post double thymidine-synchrony release using propidium iodide staining by FACS analysis (reference value: 68 %); type: functional
HeLa [6] = test: Induction of abberent mitosis in human HeLa cells assessed as lagging chromosomes at astral side of spindle microtubules at 2 uM treated 1 hr and measured 12 hr post thymidine-synchrony release by fluorescence microscopy; type: functional, cell-based
HeLa [7] = test: Cell cycle arrest in human HeLa cells assessed as accumulation at G2/M phase at 2 uM treated 2 hr and measured 10 hr post double thymidine-synchrony release using propidium iodide staining by FACS analysis (reference value: 31 %); type: functional
Method in brief: (§1)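 Cells harvested at set times post-release, fixed in 70% ethanol, stained with 5 μg/ml propidium iodide plus 0.5 mg/ml RNase A, and analysed by flow cytometry. Cell-cycle phase fractions calculated by ModFit.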

HeLa [8] = test: Cell cycle arrest at G2 phase in human HeLa cells assessed as delay in entry into mitosis at 2 uM treated 1 hr after double thymidine-synchrony release by MPM-2-based FACS analysis (reference value: 8 hrs); type: functional
HeLa [9] = test: Cell cycle arrest at G2 phase in human HeLa cells assessed as increase in Wee1 level at 2 uM treated at early S phase measured after 8-14 hr post-synchrony release by immunoblot method; type: functional, cell-based
HeLa [10] = test: Cell cycle arrest in synchronized human HeLa cells assessed as inhibition of cytokinesis at 2 uM by time-lapse microscopy; type: functional
HeLa [11] = test: Cell cycle arrest at G2 phase in human HeLa cells assessed as decrease in Cyclin A-CDK2 level at 2 uM treated at early S phase measured after 6-14 hr post thymidine-synchrony release by immunoblot method relative to untreated control; type: functional, cell-based
HeLa [12] = test: Cell cycle arrest in human HeLa cells assessed as time delay in progression through G2/M phase at 4 uM treated within 4 hr post double thymidine-synchrony release using propidium iodide staining by FACS analysis; type: functional; method in brief: as §1
HCT-116 = test: Cell cycle arrest in Rb-competent human HCT116 cells assessed as accumulation at S phase at 3 times IC90 after 24 hrs using BrdUrd staining by FACS analysis (Rvb =38 %); type: functional
COLO 205 [13] = test: Toxicity in human COLO205 cells at 8 uM by MTT assay; type: cell-based; details: colo 205, 8 µM
[14] = Cell cycle arrest in Rb-competent human SK-MEL-13 cells assessed as accumulation at G1 phase at 2 uM after 24 hrs by FACS analysis; type: functional
Method in brief: (§2)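 Ethanol-fixed cells stained with propidium iodide/RNase A, DNA content read by FACS, phase and sub-diploid fractions calculated with ModFit.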

HeLa [15] = test: Cell cycle arrest in Rb-deficient human HeLa cells assessed as accumulation at G2/M phase at 2 uM after 24 hrs by FACS analysis; type: functional; method in brief: as §2
HeLa [16] = test: Cell cycle arrest at G2 phase in human HeLa cells at 2 uM treated at early S phase measured after 6-14 hr post thymidine-synchrony release by immunoblot method relative to untreated control
HeLa [17] = test: Induction of abberent mitosis in human HeLa cells expressing GFP-H2B assessed as micronuclei formation during interphase at 2 uM treated 1 hr and measured 24 hr post thymidine-synchrony release by time-lapse microscopy (reference value: 10%); type: functional
SW480 = test: Toxicity in human SW480 cells at IC50 after 3 days by MTT assay; type: cell-based; details: sw480, 72 h
[18] = Inhibition of JNK using fluorescent substrate by IMAP assay
Method in brief: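 Run in-house using IMAP: phosphorylated fluorescent peptide substrate binds preferentially to immobilized metal beads, which quantifies kinase activity. ATP at 3× the Km of each enzyme.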

COLO 205 [19] = test: Antiproliferative activity against human COLO205 cells assessed as inhibition of S phase after 48 hrs by MTT assay; type: functional, cell-based; details: COLO 205, 48 h
Method in brief: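 Cells grown in DMEM with 3 mM HEPES and 10% Serum Supreme at 37 °C, 5% CO2. Proliferation read by MTT assay 48 h after drug addition; IC50 given as mean of two separate determinations, each in duplicate.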

HeLa [20] = test: Induction of abberent mitosis in human HeLa cells expressing GFP-H2B assessed as normal survivin staining cells at 2 uM by immunofluorescence method (reference value: 7%); type: functional
HeLa [21] = test: Cell cycle arrest at G2 phase in human HeLa cells at 2 uM treated 8 hr and measured 12 hr post-synchrony release using Propidium iodide staining by FACS analysis in presence of p38 MAPK inhibitor SB203580; type: functional, cell-based
HeLa [22] = test: Cell cycle arrest in Rb-deficient human HeLa cells assessed as accumulation at sub-diploid phase at 2 uM after 24 hrs by FACS analysis; type: functional; method in brief: as §2
HeLa [23] = test: Decrease in survivin protein expression in human HeLa cells at 2 uM measured 14 hr post thymidine-synchrony release by immunoblot analysis; type: functional, cell-based
Method in brief: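 Synchronized HeLa cells given 2 μM CDK4 inhibitor in early S phase and harvested at set times post-release. Lysed in supplemented NETN buffer on ice for 20 min. Lysates run on SDS-PAGE and immunoblotted for survivin, borealin and other chromosomal passenger proteins, with ECL detection. Cyclin D3 served as loading control.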

A2058 = test: Cell cycle arrest in human A2058 cells assessed as accumulation at S phase at 2 uM treated 1 hr and measured 10 hr post double hydroxyurea-synchrony release using propidium iodide staining by FACS analysis (reference value: 35 %); type: functional

| SMILES | Activity (HeLa [1]) | IC50 [2] [nM] | Activity (HeLa [3]) | inhibition [4] | Activity (HeLa [5]) [%] | Activity (HeLa [6]) | Activity (HeLa [7]) [%] | Time (HeLa [8]) [h] | Activity (HeLa [9]) | inhibition at 2 µM (HeLa [10]) [%] | Activity (HeLa [11]) | Time (HeLa [12]) [h] | Activity (HCT-116) [%] | Activity (COLO 205 [13]) | Activity [14] [%] | Activity (HeLa [15]) [%] | Activity (HeLa [16]) | Activity (HeLa [17]) [%] | Activity (SW480) | IC50 [18] [nM] | further results |
| --- | --- | --- | --- | --- | --- | --- | --- | --- | --- | --- | --- | --- | --- | --- | --- | --- | --- | --- | --- | --- | --- |
| COc1cccc(C(=O)c2sc(Nc3ccc(N4CCN(C(C)C)CC4)cc3)nc2N)c1 | inactive | 1970 | Active | Active | 4 | Active | 90 | 12 | Active | 20 | Active | >4 | 4 | Toxic | 65 | 14 | Active | 30 | Toxic | > 50000 | IC50 (COLO 205 [19]): 560 nM; Activity (HeLa [20]): 23%; Activity (HeLa [21]): Active; Activity (HeLa [22]): 10%; Activity (HeLa [23]): Active; Activity (A2058): 36% |
| CN1CCN(c2ccc(Nc3nc(N)c(C(=O)c4ccc5c(c4)OCCO5)s3)cc2)CC1 | inactive | 3040 | Active | Active | 4 | Active | 90 | 12 | Active | 20 | Active | >4 | 4 | Toxic | 65 | 14 | Active | 30 | Toxic | > 50000 | IC50 (COLO 205 [19]): 2040 nM; Activity (HeLa [20]): 23%; Activity (HeLa [21]): Active; Activity (HeLa [22]): 10%; Activity (HeLa [23]): Active; Activity (A2058): 36% |
